The source made the active and inactive calls. No cut-off for these calls is given here.
Columns and labels:
[1] = target: T1, 5-hydroxytryptamine receptor 2C (Homo sapiens) (UniProt P28335); experiment: Agonist activity at human 5HT2C receptor expressed in HEK293 cells at 10 uM assessed as calcium flux by FLIPR assay relative to serotonin; format: functional, cell-based
T1 sequence (whole entry): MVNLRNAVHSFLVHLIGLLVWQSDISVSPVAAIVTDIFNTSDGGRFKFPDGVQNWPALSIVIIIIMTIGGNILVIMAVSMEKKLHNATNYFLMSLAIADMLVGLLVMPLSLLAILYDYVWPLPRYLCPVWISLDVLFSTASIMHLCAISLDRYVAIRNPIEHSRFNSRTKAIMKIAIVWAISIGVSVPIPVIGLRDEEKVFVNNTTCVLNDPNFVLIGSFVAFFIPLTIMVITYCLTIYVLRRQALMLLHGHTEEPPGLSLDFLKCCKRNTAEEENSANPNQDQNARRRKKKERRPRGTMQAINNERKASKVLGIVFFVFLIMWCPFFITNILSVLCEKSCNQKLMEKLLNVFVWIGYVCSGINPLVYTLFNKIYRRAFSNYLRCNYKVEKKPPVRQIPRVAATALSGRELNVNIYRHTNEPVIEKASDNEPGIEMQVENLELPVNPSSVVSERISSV

[2] = target: T2, 5-hydroxytryptamine receptor 2A (Homo sapiens, UniProt P28223); experiment: Agonist activity at human 5HT2A receptor expressed in HEK293 cells assessed as calcium flux by FLIPR assay; format: functional, cell-based
T2 sequence (P28223 whole entry): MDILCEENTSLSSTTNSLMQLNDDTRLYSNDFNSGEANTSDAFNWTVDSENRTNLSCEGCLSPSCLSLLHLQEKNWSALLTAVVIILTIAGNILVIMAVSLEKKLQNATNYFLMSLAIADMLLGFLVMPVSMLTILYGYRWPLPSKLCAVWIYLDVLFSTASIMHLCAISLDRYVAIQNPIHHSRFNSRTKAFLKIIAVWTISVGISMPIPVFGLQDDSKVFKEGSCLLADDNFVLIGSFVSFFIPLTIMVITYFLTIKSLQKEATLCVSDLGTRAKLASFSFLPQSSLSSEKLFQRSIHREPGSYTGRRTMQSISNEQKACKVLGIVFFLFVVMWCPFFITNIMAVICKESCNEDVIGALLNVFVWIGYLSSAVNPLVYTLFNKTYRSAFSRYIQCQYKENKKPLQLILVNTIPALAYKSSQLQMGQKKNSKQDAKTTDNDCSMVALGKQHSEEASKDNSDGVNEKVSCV

[3] = species on record: Homo sapiens; experiment: Selectivity ratio of EC50 for human 5HT2B receptor to EC50 for human 5HT2C receptor
[4] = target: T3, 5-hydroxytryptamine receptor 2C (Homo sapiens, UniProt P28335); experiment: (§1) Agonist activity at human 5HT2C receptor expressed in HEK293 cells assessed as calcium flux by FLIPR assay; format: functional, cell-based
T3 sequence (P28335 whole entry): T1 sequence (whole entry)

[5] = target: T4, 5-hydroxytryptamine receptor 2B (Homo sapiens, UniProt P41595); experiment: Agonist activity at human 5HT2B receptor expressed in HEK293 cells assessed as calcium flux by FLIPR assay; format: functional, cell-based
T4 sequence (P41595 whole entry): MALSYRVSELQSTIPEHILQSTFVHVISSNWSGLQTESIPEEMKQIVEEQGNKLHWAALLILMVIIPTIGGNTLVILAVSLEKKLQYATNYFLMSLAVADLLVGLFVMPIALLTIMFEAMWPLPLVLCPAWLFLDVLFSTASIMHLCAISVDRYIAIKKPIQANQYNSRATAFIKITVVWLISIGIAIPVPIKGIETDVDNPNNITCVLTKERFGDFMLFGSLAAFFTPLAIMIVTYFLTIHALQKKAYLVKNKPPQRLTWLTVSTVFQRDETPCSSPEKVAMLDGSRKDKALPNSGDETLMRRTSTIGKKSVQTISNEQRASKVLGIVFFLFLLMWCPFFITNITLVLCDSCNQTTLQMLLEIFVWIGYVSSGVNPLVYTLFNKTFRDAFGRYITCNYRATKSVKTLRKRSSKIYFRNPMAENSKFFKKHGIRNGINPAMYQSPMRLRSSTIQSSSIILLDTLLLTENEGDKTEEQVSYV

[6] = target: T4, 5-hydroxytryptamine receptor 2B; experiment: Agonist activity at human 5HT2B receptor expressed in HEK293 cells at 10 uM assessed as calcium flux by FLIPR assay relative to serotonin; format: functional, cell-based
[7] = target: Serotonin 2 receptors; 5-HT2a & 5-HT2c (Homo sapiens) (UniProt P28223+P28335); experiment: Selectivity ratio of EC50 for human 5HT2A receptor to EC50 for human 5HT2C receptor
Sequence of Serotonin 2 receptors; 5-HT2a & 5-HT2c (Homo sapiens) (P28223 whole entry, looked up, one chain of several): as the sequence (P28223 whole entry) above

[8] = target: T2, 5-hydroxytryptamine receptor 2A; experiment: Agonist activity at human 5HT2A receptor expressed in HEK293 cells at 10 uM assessed as calcium flux by FLIPR assay relative to serotonin; format: functional, cell-based
[9] = target: Sodium-dependent serotonin transporter (Homo sapiens, UniProt P31645); experiment: Displacement of [3H]citalopram from SERT
Sequence of Sodium-dependent serotonin transporter (P31645 whole entry): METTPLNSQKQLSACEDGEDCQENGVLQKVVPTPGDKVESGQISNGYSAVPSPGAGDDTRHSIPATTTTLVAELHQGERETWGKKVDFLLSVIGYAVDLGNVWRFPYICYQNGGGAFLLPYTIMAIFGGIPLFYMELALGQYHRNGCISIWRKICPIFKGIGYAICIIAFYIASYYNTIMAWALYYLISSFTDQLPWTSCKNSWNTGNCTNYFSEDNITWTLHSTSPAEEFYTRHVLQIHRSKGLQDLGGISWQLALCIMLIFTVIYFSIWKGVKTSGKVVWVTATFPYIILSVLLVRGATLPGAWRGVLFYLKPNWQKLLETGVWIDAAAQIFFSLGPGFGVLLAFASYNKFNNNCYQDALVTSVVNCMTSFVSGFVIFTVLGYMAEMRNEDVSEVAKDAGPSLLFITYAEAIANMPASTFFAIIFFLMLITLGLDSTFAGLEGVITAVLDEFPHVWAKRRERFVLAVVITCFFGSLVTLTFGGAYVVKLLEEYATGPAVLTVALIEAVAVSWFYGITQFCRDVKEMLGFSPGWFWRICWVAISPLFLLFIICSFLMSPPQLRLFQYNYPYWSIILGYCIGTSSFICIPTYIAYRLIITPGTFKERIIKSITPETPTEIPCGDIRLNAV

[10] = target: T2, 5-hydroxytryptamine receptor 2A; experiment: Displacement of [3H]ketanserin from human 5HT2A receptor
[11] = target: T4, 5-hydroxytryptamine receptor 2B; experiment: Displacement of [3H]LSD from human 5HT2B receptor
[12] = target: Sodium-dependent dopamine transporter (Homo sapiens, UniProt Q01959); experiment: Displacement of [3H]WIN-35428 from DAT
Sequence of Sodium-dependent dopamine transporter (Q01959 whole entry): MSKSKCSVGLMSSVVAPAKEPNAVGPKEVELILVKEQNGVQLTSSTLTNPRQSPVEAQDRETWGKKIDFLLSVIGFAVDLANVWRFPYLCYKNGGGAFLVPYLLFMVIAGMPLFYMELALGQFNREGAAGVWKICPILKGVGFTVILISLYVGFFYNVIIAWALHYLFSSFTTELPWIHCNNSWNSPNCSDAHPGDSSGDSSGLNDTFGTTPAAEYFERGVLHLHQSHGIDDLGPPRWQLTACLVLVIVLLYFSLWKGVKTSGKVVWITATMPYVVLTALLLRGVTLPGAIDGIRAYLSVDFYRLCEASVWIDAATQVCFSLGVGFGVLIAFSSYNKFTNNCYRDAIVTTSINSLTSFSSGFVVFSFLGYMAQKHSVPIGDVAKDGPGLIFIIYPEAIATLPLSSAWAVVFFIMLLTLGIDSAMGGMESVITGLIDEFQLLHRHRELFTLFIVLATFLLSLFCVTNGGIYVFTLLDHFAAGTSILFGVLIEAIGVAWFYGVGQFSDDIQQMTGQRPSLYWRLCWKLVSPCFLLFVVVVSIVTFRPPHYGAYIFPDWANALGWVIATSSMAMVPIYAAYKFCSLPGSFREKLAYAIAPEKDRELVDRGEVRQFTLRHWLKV

[13] = target: Sodium-dependent noradrenaline transporter (Homo sapiens, UniProt P23975); experiment: Displacement of [3H]nisoxetine from NET
Sequence of Sodium-dependent noradrenaline transporter (P23975 whole entry): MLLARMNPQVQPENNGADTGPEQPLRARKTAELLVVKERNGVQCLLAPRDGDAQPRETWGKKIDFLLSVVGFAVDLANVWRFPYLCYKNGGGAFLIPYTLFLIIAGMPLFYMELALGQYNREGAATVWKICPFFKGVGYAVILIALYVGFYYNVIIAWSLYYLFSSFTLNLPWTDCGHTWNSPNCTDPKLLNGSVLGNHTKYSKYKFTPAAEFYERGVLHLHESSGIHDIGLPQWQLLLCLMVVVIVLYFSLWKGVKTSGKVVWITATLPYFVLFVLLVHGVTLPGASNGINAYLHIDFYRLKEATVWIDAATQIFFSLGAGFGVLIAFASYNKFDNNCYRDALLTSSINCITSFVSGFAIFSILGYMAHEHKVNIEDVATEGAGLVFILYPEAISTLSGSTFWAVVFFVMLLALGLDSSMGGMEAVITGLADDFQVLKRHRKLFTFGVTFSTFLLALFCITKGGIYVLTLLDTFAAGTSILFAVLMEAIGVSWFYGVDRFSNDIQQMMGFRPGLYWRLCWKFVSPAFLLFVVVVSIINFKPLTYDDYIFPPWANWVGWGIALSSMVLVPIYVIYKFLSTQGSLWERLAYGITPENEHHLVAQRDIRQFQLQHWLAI

[14] = Selectivity ratio of Ki for human 5HT2A receptor to Ki for 5HT2C receptor
[15] = target: T3, 5-hydroxytryptamine receptor 2C; experiment: Displacement of [3H]mesulergine from 5HT2C receptor
[16] = Selectivity ratio of Ki for human 5HT2B receptor to Ki for 5HT2C receptor
[17] = system: Mus musculus; experiment: Antidepressant activity in C57BL/6J mouse assessed as decrease in immobility time at 10 mg/kg, ip administered 30 mins prior to testing measured every 1 min for 6 mins by forced swim test relative to control; format: functional
Summary of the method: (§2)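 Male C57BL/6J mice, 9 weeks old, housed 4 per cage on a 12 h light-dark cycle. Compound given ip in 10% DMSO in saline 30 min before testing. Each mouse was placed alone in a glass cylinder holding 12 cm of water at 23 ± 1 °C. Immobility (floating posture) was scored every 1 min over a 6 min trial and compared with vehicle.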

[18] = target: T1, 5-hydroxytryptamine receptor 2C (Homo sapiens); experiment: as §1; format: functional, cell-based
[19] = system: Mus musculus; experiment: Antidepressant activity in C57BL/6J mouse assessed as decrease in immobility time at 30 mg/kg, ip administered 30 mins prior to testing measured every 1 min for 6 mins by forced swim test relative to control; format: functional; parameters: scale not given: the % may be the effect or the level left; conditions: route intraperitoneal; summary of the method: as §2
[20] = system: Mus musculus; experiment: Antidepressant activity in C57BL/6J mouse assessed as decrease in immobility time at 60 mg/kg, ip administered 30 mins prior to testing measured every 1 min for 6 mins by forced swim test relative to control; format: functional; parameters: scale not given: the % may be the effect or the level left; conditions: route intraperitoneal; summary of the method: as §2

Row | Compound | Emax [1] [%] | Ratio EC50 [3] | EC50 [4] [nM] | EC50 [5] [nM] | Emax [6] [%] | Emax [8] [%] | Activity [2] | Activity [5] | also measured
1 | NC[C@H]1C[C@@H]1c1ccccc1 | 108 | 7.2 | 5.2 | 37 | 111 | 79 |  |  | EC50 [2]: 1400 nM; Ratio EC50 [7]: 268
2 | NC[C@H]1C[C@@H]1c1ccccc1Br | 116 | 17 | 0.78 | 13 | 102 | 76 |  |  | Ki [9]: 3820 nM; Ki [10]: 246 nM; EC50 [2]: 67 nM; Ki [11]: 16 nM; Ki [12]: 2110 nM; Ki [13]: 3400 nM; Ratio Ki [14]: 3.7; Ki [15]: 66 nM; Ratio Ki [16]: 0.24; Ratio EC50 [7]: 86
3 | CN[C@H]1CC[C@@H](c2ccc(Cl)c(Cl)c2)c2ccccc21 |  |  |  |  |  |  |  |  | Activity [17]: Active
4 | CN(C)[C@H]1C[C@@H]1c1ccccc1 (racemic) | < 12 |  |  |  | -2 | < 12 | inactive | inactive | Activity [18]: inactive
5 | CN[C@H]1C[C@@H]1c1ccccc1 (racemic) | < 12 |  |  |  | 6 | < 12 | inactive | inactive | Activity [18]: inactive
6 | c1ccc(CN[C@H]2C[C@@H]2c2ccccc2)cc1 (racemic) | < 12 |  |  |  | -1 | < 12 | inactive | inactive | Activity [18]: inactive
7 | Cc1cccc([C@H]2C[C@@H]2CN)c1.Cl (relative stereo) | 95 | 14 |  |  | 93 | 86 |  |  | Activity ([17]; route intraperitoneal): 28%; Activity [19]: 38%; Ratio Ki [14]: 6.9; Activity [20]: 38%; Ratio Ki [16]: 0.32; Ratio EC50 [7]: 123
8 | N#Cc1ccc(-c2cccc([C@H]3C[C@@H]3CN)c2)cc1 (relative stereo) | 41 |  | > 1000 |  | < 12 | < 12 | inactive | inactive | 
9 | C#Cc1cccc([C@H]2C[C@@H]2CN)c1 (relative stereo) | 91 | 1.4 | 136 | 185 | 84 | 42 |  |  | EC50 [2]: > 10000 nM
10 | NC[C@H]1C[C@@H]1c1cccc(-c2cc3ccccc3o2)c1 (relative stereo) | 39 |  | > 1000 |  | < 12 | < 12 | inactive | inactive | 
11 | CC(=O)Nc1cccc([C@H]2C[C@@H]2CN)c1 (relative stereo) | 39 |  | > 1000 |  | < 12 | < 12 | inactive | inactive | 
12 | CC(=O)Nc1ccccc1[C@H]1C[C@@H]1CN (relative stereo) | 30 |  | > 1000 |  | < 12 | < 12 | inactive | inactive | 
13 | NC[C@H]1C[C@@H]1c1cccc(C#CCCCCO)c1 (relative stereo) | 79 | > 1 | 332 | 1740 | 17 | < 12 | inactive |  | Ratio EC50 [7]: > 30
14 | NC[C@H]1C[C@@H]1c1ccc(-c2ccc(F)cc2)cc1 (relative stereo) | 45 |  | > 1000 | > 1000 | 10 | < 12 | inactive |  | 
15 | NC[C@H]1C[C@@H]1c1ccc(-c2ccco2)cc1 (relative stereo) | 75 |  | 1200 |  | < 12 | < 12 | inactive | inactive | 
16 | NC[C@H]1C[C@@H]1c1ccccc1C#CCCCCO (relative stereo) | 88 | 0.88 | 232 | 204 | 84 | < 12 | inactive |  | Ratio EC50 [7]: > 43
17 | NC[C@H]1C[C@@H]1c1ccccc1-c1ccc(F)cc1 (relative stereo) | 74 | > 3 | 301 | > 1000 | 43 | < 12 | inactive |  | 
18 | NC[C@H]1C[C@@H]1c1cccc(-c2ccc(F)cc2)c1 (relative stereo) | 79 |  | 695 |  | < 12 | < 12 | inactive | inactive | 
19 | NC[C@H]1C[C@@H]1c1ccccc1-c1cc2ccccc2o1 (relative stereo) | 66 | > 1 | 1960 | > 1000 | 10 | < 12 | inactive |  | 
20 | NC[C@H]1C[C@@H]1c1ccccc1NC(=O)c1ccccc1 (relative stereo) | 39 |  | > 1000 |  | < 12 | < 12 | inactive | inactive | 
21 | NC[C@H]1C[C@@H]1c1ccccc1NC(=O)Nc1ccc(Cl)cc1 (relative stereo) | 38 |  | > 1000 |  | < 12 | < 12 | inactive | inactive | 
22 | NC[C@H]1C[C@@H]1c1cccc(NCc2ccccc2)c1 (relative stereo) | 77 |  | 1180 |  | < 12 | < 12 | inactive | inactive | 
23 | NC[C@@H]1C[C@H]1c1ccccc1Br (relative stereo) [listing 1 of 2 here] |  |  | 1.3 | 4.8 |  |  |  |  | Ki [9]: 2720 nM; Ki [10]: 655 nM; EC50 [2]: 94 nM; Ki [11]: 22 nM; Ki [12]: > 10000 nM; Ki [13]: 2730 nM; Ki [15]: 124 nM
24 | NC[C@H]1C[C@@H]1c1cccc(-c2ccc(C(F)(F)F)cc2)c1 (relative stereo) | 61 |  | > 1000 |  | < 12 | < 12 | inactive | inactive | 
25 | NC[C@H]1C[C@@H]1c1cccc(-c2ccc(Cl)cc2)c1 (relative stereo) | 87 |  | 1580 |  | < 12 | < 12 | inactive | inactive | 
26 | NC[C@@H]1C[C@H]1c1ccccc1Br (relative stereo) [listing 2 of 2 here] | 76 | 3.7 |  |  | 86 | 71 |  |  | Ratio Ki [14]: 5.3; Ratio Ki [16]: 0.18; Ratio EC50 [7]: 73
27 | NC[C@H]1C[C@@H]1c1ccc(F)cc1 (relative stereo) | 93 | 1.9 |  |  | 89 | 67 |  |  | Ratio Ki [14]: 11.5; Ratio Ki [16]: 0.37; Ratio EC50 [7]: 47
28 | NC[C@H]1C[C@@H]1c1ccc(F)cc1Cl (relative stereo) | 100 | 7.3 |  |  | 97 | 91 |  |  | Ratio Ki [14]: 1.2; Ratio Ki [16]: 0.08; Ratio EC50 [7]: 30
29 | NC[C@H]1C[C@@H]1c1ccc(O)cc1 (relative stereo) | < 12 |  |  |  | < 12 | < 12 | inactive | inactive | Activity [18]: inactive
30 | C[C@H]1CNCCc2ccc(Cl)cc21 [LORCASERIN] | 124 |  |  |  |  | 26 |  |  | Ki [12]: > 10000 nM; Ki [13]: > 10000 nM

— ChEMBL document CHEMBL1153382 (J Med Chem, 2009)
